Experimental data: article PMC5689068 (ACS chemical neuroscience, 2016)
pIC50: −log10 of the molar value.

Tests used:
[1] = In vitro stability in rat plasma; type: in vitro ADME
[2] = Rat plasma stability of 1 with or without protease inhibitors; type: in vitro ADME; conditions: t1/2, rat plasma, calculated after a 4 h incubation
In short: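 Test compound was added to rat plasma together with one protease inhibitor (60 nM bestatin, 100 µM chymostatin, 1 mM PMSF, 10 µM captopril or 1 mM EDTA), with all five combined, or with none. Incubation was at 37 °C after 5-fold dilution of the stock. Parent remaining was measured by RP-HPLC after EtOH quench. t1/2 was calculated after 4 h incubation as 0.693/slope of ln(fraction remaining) versus time.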

[3] = system: naïve rats; conditions: naïve animals, i.th.; cited from earlier work
[4] = molecular target: BK receptors; experiment: Radioligand competition binding assay with [3H]BK in rat brain membranes; conditions: pH 6.8, rat brain membranes, 1 nM [3H]BK
[5] = In vitro stability in human plasma; type: in vitro ADME
In short: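 Test compound stock (50 mg/mL in water) was diluted 5-fold into lithium-heparin human plasma and incubated at 37 °C. Samples were taken at 1, 2, 4, 6, 12 and 24 h, quenched with EtOH and centrifuged. Supernatant was run on C-18 RP-HPLC (10–90% acetonitrile, 40 min). t1/2 = 0.693/b, where b is the slope of ln(fraction parent remaining) versus time. Three independent experiments.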

[6] = system: SNL rats; conditions: nerve-injured animals (L5/L6 SNL), i.th., dose-dependent; cited from earlier work

With `CC[C@H](C)[C@H](NC(=O)[C@H](CCCNC(=N)N)NC(=O)[C@H](CC(C)C)NC(=O)[C@@H](N)Cc1ccccc1)C(=O)N[C@@H](CCCNC(=N)N)C(=O)N1CCC[C@H]1C(=O)N[C@@H](CCCCN)C(=O)O` [compound 1, H-Phe-Leu-Arg-Ile-Arg-Pro-Lys-OH] the “time to complete degradation” value ([1]; rat plasma incubation) was ≤ 4 h, the half-life ([1]; rat, plasma, t1/2 in rat plasma, 37 °C, 24 h study) was < 60 min and the remaining at 24 h, 10 mg/mL ([1]; rat, rat plasma) was 0%. It also gave a half-life ([2]; 60 nM bestatin) of 48 min, a half-life ([2]; 1 mM EDTA) of 48 min and a half-life ([2]; 1 mM PMSF) of 48 min. The “Dyn A-induced hyperalgesia and motor impairments” value [3] was “block Dyn A-induced hyperalgesia and motor impairments”, the “log[IC50], BK receptors, [3H]BK” value [4] was −6.83 ± 0.09 and the pIC50 ([4]; read-out: IC50, BK receptors, [3H]BK) was 6.82. The time to degradation ([5]; human plasma incubation) was ≤ 4 h, the remaining at 24 h, 10 mg/mL ([5]; human, human plasma) was 0% and the half-life ([5]; human, plasma) was 144 min. For the same compound, the “thermal hyperalgesia and mechanical hypersensitivity” value [6] was “reverse thermal hyperalgesia and mechanical hypersensitivity”.
